Results from ChEMBL document CHEMBL1128385, “Three-dimensional quantitative structure-activity relationships of somatostatin analogues. 1. Comparative molecular field analysis of growth hormone release-inhibiting potencies” (J Med Chem, 1995).
Where a SMILES comes first, the peptide text is derived from it. [ ]: non-standard residue; d: D form. Phe(4-NO2) = N[C@@H](Cc1ccc([N+](=O)[O-])cc1)C(=O)O; dPhe(4-Cl) = N[C@H](Cc1ccc(Cl)cc1)C(=O)O; 2Nal = N[C@@H](Cc1ccc2ccccc2c1)C(=O)O; d2Nal = N[C@H](Cc1ccc2ccccc2c1)C(=O)O

Organism: Rattus norvegicus
Experiment: In vitro GH release inhibiting potency on anterior pitutaries from adult male rats, relative to somatostatin
Assay type: functional
Outline: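 Rat anterior pituitary cells (adult males, 200-250 g), trypsin/DNase dispersed, plated 2 × 10^5 cells/well, cultured 96 h at 37 °C in serum-supplemented DMEM. After washing, cells were pulsed 3 h at 37 °C with 1 nM GRF(1-29)NH2 ± graded analogue doses in medium 199/1% BSA, quadruplicate wells. Medium GH was measured by double-antibody RIA. Potency relative to somatostatin (=1.0) came from four-point assay (mean of ≥3 experiments) or IC50 comparison.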

CC(C)[C@H](NC(=O)[C@H](CCCCN)NC(=O)[C@@H](Cc1c[nH]c2ccccc12)NC(=O)[C@H](Cc1ccc(O)cc1)NC(=O)[C@H](C)NC(=O)[C@H](N)Cc1ccc(Cl)cc1)C(=O)N[C@@H](C)C(=O)N[C@@H](Cc1ccc2ccccc2c1)C(N)=O (H-[dPhe(4-Cl)]AY[dW]KVA[2Nal]-NH2)
GHI: 45

C[C@@H](O)[C@@H]1NC(=O)[C@H](CCCCN)NC(=O)[C@@H](Cc2c[nH]c3ccccc23)NC(=O)[C@H](Cc2ccccc2)NC(=O)[C@@H]2CSSC[C@H](NC1=O)C(=O)NCCCCCCC(=O)N2 (stereo in doubt)
GHI: 0.81

C[C@@H](O)[C@@H]1NC(=O)[C@H](CCCN=C(N)N)NC(=O)[C@@H](Cc2c[nH]c3ccccc23)NC(=O)[C@H](Cc2ccccc2)NC(=O)[C@H](Cc2ccccc2)NC(=O)CCCCCCNC(=O)[C@H](Cc2ccccc2)NC1=O (stereo in doubt)
GHI: 14

C[C@@H](O)[C@H](NC(=O)[C@H](CCCCN)NC(=O)[C@@H](Cc1c[nH]c2ccccc12)NC(=O)[C@H](Cc1ccc(O)cc1)NC(=O)[C@H](Cc1ccc(Cl)cc1)NC(=O)[C@H](N)Cc1ccccc1)C(=O)N[C@@H](Cc1ccccc1)C(=O)N[C@@H](Cc1ccc2ccccc2c1)C(N)=O
GHI: 100

CC(C)[C@@H]1NC(=O)[C@H](CCCCN)NC(=O)[C@@H](Cc2c[nH]c3ccccc23)NC(=O)[C@H](Cc2ccc(O)cc2)NC(=O)[C@@H](NC(=O)[C@H](N)Cc2ccc3ccccc3c2)CSSC[C@@H](C(=O)N[C@H](C(N)=O)[C@@H](C)O)NC1=O
GHI: 0.83

CC(C)[C@H](NC(=O)[C@H](CCCCN)NC(=O)[C@@H](Cc1c[nH]c2ccccc12)NC(=O)[C@H](Cc1ccc(O)cc1)NC(=O)[C@H](Cc1ccccc1)NC(=O)[C@H](N)Cc1ccccc1)C(=O)N[C@@H](Cc1ccccc1)C(=O)N[C@H](Cc1ccccc1)C(N)=O (H-[dF]FY[dW]KVF[dF]-NH2)
GHI: 11100

C[C@@H](O)[C@@H]1NC(=O)C(CCCCN)NC(=O)[C@@H](Cc2c[nH]c3ccccc23)NC(=O)C(Cc2ccccc2)NC(=O)[C@@H]2CCCN2C(=O)C(Cc2ccccc2)NC1=O (single isomer, unassigned)
GHI: 0.59

CC(C)C1NC(=O)[C@H](CCCCN)NC(=O)C(Cc2c[nH]c3ccccc23)NC(=O)[C@H](Cc2ccc(O)cc2)NC(=O)C(C)N(C)C(=O)[C@H](Cc2ccccc2)NC1=O (single isomer, unassigned)
GHI: 0.02

C[C@@H](O)[C@@H]1NC(=O)[C@H](Cc2ccc(N)cc2)NC(=O)[C@H](Cc2cn(C)c3ccccc23)NC(=O)[C@H](Cc2ccccc2)NC(=O)[C@H](Cc2ccccc2)NC(=O)CCCCCCNC(=O)[C@H](Cc2ccccc2)NC1=O (stereo in doubt)
GHI: 1.8

C[C@@H](O)[C@@H]1NC(=O)C(CCCCN)NC(=O)[C@@H](Cc2c[nH]c3ccccc23)NC(=O)C(Cc2ccccc2)NC(=O)[C@@H]2CCCN2C(=O)[C@@H]2CCCN2C1=O (single isomer, unassigned)
GHI: 125

CC(C)[C@H](NC(=O)[C@H](CCCCN)NC(=O)[C@@H](Cc1c[nH]c2ccccc12)NC(=O)[C@H](Cc1ccc(O)cc1)NC(=O)[C@H](Cc1ccc(Cl)cc1)NC(=O)[C@H](N)Cc1ccccc1)C(=O)N[C@@H](Cc1ccccc1)C(=O)N[C@H](C)C(N)=O
GHI: 4000

CC(C)C[C@@H]1NC(=O)[C@H](Cc2ccccc2)NC(=O)CCCCCCNC(=O)[C@H](Cc2ccccc2)NC(=O)[C@H]([C@@H](C)O)NC(=O)[C@H](CCCCN)NC(=O)[C@@H](Cc2c[nH]c3ccccc23)NC1=O (stereo in doubt)
GHI: 1.05

CC(C)[C@@H]1NC(=O)[C@H](CCCCN)NC(=O)[C@@H](Cc2c[nH]c3ccccc23)NC(=O)[C@H](Cc2ccc(O)cc2)NC(=O)[C@H](NC(=O)[C@H](N)C(c2ccccc2)c2ccccc2)CSSC[C@@H](C(=O)N[C@@H](Cc2ccc3ccccc3c2)C(N)=O)NC1=O
GHI: 0.91

CC(C)[C@@H]1NC(=O)[C@H](CCCCN)NC(=O)[C@@H](Cc2c[nH]c3ccccc23)NC(=O)[C@H](Cc2ccc(O)cc2)NC(=O)[C@@H](NC(=O)[C@H](N)Cc2ccc3ccccc3c2)CSSC[C@@H](C(=O)N[C@H](C(=O)O)[C@@H](C)O)NC1=O
GHI: 1.07

C[C@@H](O)[C@@H]1NC(=O)[C@H](CCCCN)NC(=O)[C@@H](Cc2c[nH]c3ccccc23)NC(=O)[C@H](Cc2cscn2)NC(=O)[C@H](Cc2ccccc2)NC(=O)CCCCCCNC(=O)[C@H](Cc2ccccc2)NC1=O (stereo in doubt)
GHI: 5

CC(C)[C@H](NC(=O)[C@H](CCCCN)NC(=O)[C@@H](Cc1c[nH]c2ccccc12)NC(=O)[C@H](Cc1ccc(O)cc1)NC(=O)[C@H](Cc1ccccc1)NC(=O)[C@H](N)Cc1ccccc1)C(=O)N[C@@H](Cc1ccccc1)C(=O)N[C@H](C(N)=O)[C@@H](C)O (H-[dF]FY[dW]KVFT-NH2)
GHI: 111

C[C@H]1C(=O)NC(Cc2ccccc2)C(=O)NCCCCCCC(=O)N[C@@H](Cc2ccccc2)C(=O)NC(Cc2ccccc2)C(=O)N[C@H](Cc2c[nH]c3ccccc23)C(=O)NC(CCCCN)C(=O)N1C (single isomer, unassigned)
GHI: 50

C[C@@H](O)[C@@H]1NC(=O)[C@H](CCCCN)NC(=O)[C@@H](Cc2c[nH]c3ccccc23)NC(=O)[C@H](Cc2ccc(O)cc2)NC(=O)[C@@H](NC(=O)[C@H](N)Cc2ccccc2)CSSC[C@@H](C(=O)N[C@@H](Cc2ccc3ccccc3c2)C(N)=O)NC1=O
GHI: 0.05

C[C@@H](O)[C@@H]1NC(=O)[C@H](CCCN)NC(=O)[C@@H](Cc2c[nH]c3ccccc23)NC(=O)[C@H](Cc2ccccc2)NC(=O)[C@H](Cc2ccccc2)NC(=O)CCCCCCNC(=O)[C@H](Cc2ccccc2)NC1=O (stereo in doubt)
GHI: 20

Cc1ccc2[nH]cc(C[C@@H]3NC(=O)[C@H](Cc4ccccc4)NC(=O)[C@H](Cc4ccccc4)NC(=O)CCCCCCNC(=O)[C@H](Cc4ccccc4)NC(=O)[C@H]([C@@H](C)O)NC(=O)[C@H](CCCCN)NC3=O)c2c1 (stereo in doubt)
GHI: 14

C[C@@H](O)[C@@H]1NC(=O)[C@H](CCCCN)NC(=O)[C@@H](Cc2c[nH]c3ccccc23)NC(=O)[C@H](Cc2ccc(F)cc2)NC(=O)[C@H](Cc2ccccc2)NC(=O)CCCCCCNC(=O)[C@H](Cc2ccccc2)NC1=O (stereo in doubt)
GHI: 20

C[C@@H]1NC(=O)[C@H](Cc2ccccc2)NC(=O)CCCCCCNC(=O)[C@H](Cc2ccccc2)NC(=O)[C@H]([C@@H](C)O)NC(=O)[C@H](CCCCN)NC(=O)[C@@H](Cc2c[nH]c3ccccc23)NC1=O (stereo in doubt)
GHI: 6.25

CC[C@@H]1NC(=O)[C@H](CCCCN)NC(=O)C(Cc2c[nH]c3ccccc23)NC(=O)[C@H](Cc2ccc(O)cc2)NC(=O)[C@@H]2Cc3ccccc3CN2C(=O)[C@H](Cc2ccccc2)NC1=O (single isomer, unassigned)
GHI: 0.26

CC(C)[C@@H]1NC(=O)[C@H](CCCCN)NC(=O)[C@@H](Cc2c[nH]c3ccccc23)NC(=O)[C@H](Cc2ccc(O)cc2)NC(=O)[C@H](NC(=O)[C@H](N)Cc2ccc3ccccc3c2)CSSC[C@@H](C(=O)N[C@@H](Cc2ccc3ccccc3c2)C(=O)O)NC1=O
GHI: 1.12

CC(C)[C@H](NC(=O)[C@H](CCCCN)NC(=O)[C@@H](Cc1c[nH]c2ccccc12)NC(=O)[C@H](Cc1ccc(O)cc1)NC(=O)[C@H](Cc1ccccc1)NC(=O)[C@H](N)Cc1ccccc1)C(=O)N[C@@H](Cc1ccccc1)C(=O)N[C@H](Cc1ccc2ccccc2c1)C(N)=O (H-[dF]FY[dW]KVF[d2Nal]-NH2)
GHI: 12500

C[C@@H](O)[C@@H]1NC(=O)[C@H](CCCCN)NC(=O)[C@@H](Cc2c[nH]c3ccccc23)NC(=O)[C@H](Cc2ccc(N)cc2)NC(=O)[C@H](Cc2ccccc2)NC(=O)CCCCCCNC(=O)[C@H](Cc2ccccc2)NC1=O (stereo in doubt)
GHI: 35

CC(C)[C@@H]1NC(=O)C(CCCCN)NC(=O)[C@@H](Cc2c[nH]c3ccccc23)NC(=O)C(Cc2ccccc2)NC(=O)[C@@H]2CCCN2C(=O)C(Cc2ccccc2)NC1=O (single isomer, unassigned)
GHI: 0.29

C[C@@H](O)[C@H](NC(=O)[C@@H]1CSSC[C@H](NC(=O)[C@H](N)Cc2ccc3ccccc3c2)C(=O)N[C@@H](Cc2ccc(O)cc2)C(=O)N[C@H](Cc2c[nH]c3ccccc23)C(=O)N[C@@H](CCCCN)C(=O)N[C@@H]([C@@H](C)O)C(=O)N1)C(N)=O
GHI: 0.19

NCCCCC1NC(=O)[C@@H](Cc2c[nH]c3ccccc23)NC(=O)C(Cc2ccccc2)NC(=O)[C@@H]2CCCN2C(=O)C(Cc2ccccc2)NC(=O)[C@H](CO)NC1=O (single isomer, unassigned)
GHI: 0.71

CC(C)[C@H](NC(=O)[C@H](CCCCN)NC(=O)[C@@H](Cc1c[nH]c2ccccc12)NC(=O)[C@H](Cc1ccc(O)cc1)NC(=O)[C@H](Cc1ccc([N+](=O)[O-])cc1)NC(=O)[C@H](N)Cc1ccccc1)C(=O)N[C@@H](Cc1ccccc1)C(=O)N[C@H](C(N)=O)[C@@H](C)O (H-[dF][Phe(4-NO2)]Y[dW]KVFT-NH2)
GHI: 159

C[C@@H](O)[C@H](NC(=O)[C@H](Cc1ccccc1)NC(=O)[C@@H](NC(=O)[C@H](CCCCN)NC(=O)[C@@H](Cc1c[nH]c2ccccc12)NC(=O)[C@H](Cc1ccccc1)NC(=O)[C@H](Cc1ccccc1)NC(=O)[C@H](N)Cc1ccccc1)[C@@H](C)O)C(N)=O (H-[dF]FF[dW]KTFT-NH2)
GHI: 77

CC1NC(=O)[C@H]([C@@H](C)O)NC(=O)C(CCCCN)NC(=O)[C@@H](Cc2c[nH]c3ccccc23)NC(=O)C(Cc2ccccc2)NC(=O)[C@@H]2CCCN2C1=O (single isomer, unassigned; 58)
GHI: 16.7

C[C@@H](O)[C@@H]1NC(=O)[C@H](CCCCN)NC(=O)[C@@H](Cc2c[nH]c3ccccc23)NC(=O)[C@H](Cc2ccc(Cl)cc2)NC(=O)[C@H](Cc2ccccc2)NC(=O)CCCCCCNC(=O)[C@H](Cc2ccccc2)NC1=O (stereo in doubt)
GHI: 1.4
